Results as given in ChEMBL document CHEMBL4706499, “PTG-0861: A novel HDAC6-selective inhibitor as a therapeutic strategy in acute myeloid leukaemia” (Eur J Med Chem, 2020).
pIC50: −log10 of the molar value. Activity calls are given as the source filed them. The calls are words filed in the database; no cut-off is given here.

What was measured:
[1] = system: RPMI-8226; assay: Cytotoxicity against human RPMI-8226 cells measured after 72 hrs by spectrophotometer method; type: functional, cell-based; settings: RPMI-8226, 72 h
[2] = Glutathione reactivity at pH 7.4 assessed as compound remaining measured by LC-MS/MS method; type: physicochemical
[3] = system: MV4-11; assay: Induction of apoptosis in human MV4-11 cells assessed as early apoptotic cells at 1 microM measured after 18 hrs by Annexin V/Propidium iodide stain based Flow cytometry assay (reference value: 1.7%); type: functional
[4] = system: MV4-11; assay: Induction of apoptosis in human MV4-11 cells assessed as late apoptotic cells at 0.25 microM measured after 18 hrs by Annexin V/Propidium iodide stain based Flow cytometry assay (reference value: 4.91%); type: functional
[5] = molecular target: T1, Histone deacetylase 7 (Homo sapiens, UniProt Q8WUI4); assay: Inhibition of recombinant full length human HDAC7 expressed in SF9 baculovirus using FAM- labelled acetylated peptide as substrate measured by Electrophoretic mobility shift assay
T1 sequence (Q8WUI4 whole entry): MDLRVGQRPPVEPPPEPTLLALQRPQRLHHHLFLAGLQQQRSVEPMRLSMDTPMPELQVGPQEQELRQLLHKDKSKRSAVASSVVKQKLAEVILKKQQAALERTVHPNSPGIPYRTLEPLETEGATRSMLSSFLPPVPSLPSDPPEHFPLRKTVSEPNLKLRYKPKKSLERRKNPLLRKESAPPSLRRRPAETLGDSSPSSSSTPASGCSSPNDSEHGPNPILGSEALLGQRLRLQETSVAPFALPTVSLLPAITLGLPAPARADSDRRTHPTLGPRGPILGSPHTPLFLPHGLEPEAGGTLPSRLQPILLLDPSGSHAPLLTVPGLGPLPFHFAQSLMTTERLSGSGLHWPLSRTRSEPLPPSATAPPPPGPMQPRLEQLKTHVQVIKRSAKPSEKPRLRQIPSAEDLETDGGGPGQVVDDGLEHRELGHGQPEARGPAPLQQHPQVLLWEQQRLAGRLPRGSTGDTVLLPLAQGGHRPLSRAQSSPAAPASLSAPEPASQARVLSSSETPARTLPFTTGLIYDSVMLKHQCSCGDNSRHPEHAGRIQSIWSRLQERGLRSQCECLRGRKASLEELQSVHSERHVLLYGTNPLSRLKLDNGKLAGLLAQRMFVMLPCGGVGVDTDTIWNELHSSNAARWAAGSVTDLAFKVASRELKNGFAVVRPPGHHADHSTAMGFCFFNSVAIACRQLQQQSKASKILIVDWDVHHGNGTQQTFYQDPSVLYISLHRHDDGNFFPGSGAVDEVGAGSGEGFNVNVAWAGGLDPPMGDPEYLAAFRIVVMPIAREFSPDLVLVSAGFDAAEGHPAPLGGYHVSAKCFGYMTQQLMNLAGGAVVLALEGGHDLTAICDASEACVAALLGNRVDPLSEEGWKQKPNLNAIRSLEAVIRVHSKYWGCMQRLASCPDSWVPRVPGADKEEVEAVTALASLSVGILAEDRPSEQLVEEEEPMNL

[6] = AUC (last) in CD1 mouse at 20 mg/kg, ip measured after 24 hrs by LC/MS/MS method; type: ADME, organism-based; set-up: route intraperitoneal, dose 20 mg/kg, time 24 hrs; settings: in vivo
[7] = molecular target: T2, Protein deacetylase HDAC6 (Homo sapiens) (UniProt Q9UBN7); assay: Inhibition of HDAC6 in human MV4-11 cells assessed as increase in acetylation of alpha tubulin at 0.5 uM measured after 6 hrs by Western blot assay relative to histone H3 acetylation; type: cell-based
T2 sequence (whole entry): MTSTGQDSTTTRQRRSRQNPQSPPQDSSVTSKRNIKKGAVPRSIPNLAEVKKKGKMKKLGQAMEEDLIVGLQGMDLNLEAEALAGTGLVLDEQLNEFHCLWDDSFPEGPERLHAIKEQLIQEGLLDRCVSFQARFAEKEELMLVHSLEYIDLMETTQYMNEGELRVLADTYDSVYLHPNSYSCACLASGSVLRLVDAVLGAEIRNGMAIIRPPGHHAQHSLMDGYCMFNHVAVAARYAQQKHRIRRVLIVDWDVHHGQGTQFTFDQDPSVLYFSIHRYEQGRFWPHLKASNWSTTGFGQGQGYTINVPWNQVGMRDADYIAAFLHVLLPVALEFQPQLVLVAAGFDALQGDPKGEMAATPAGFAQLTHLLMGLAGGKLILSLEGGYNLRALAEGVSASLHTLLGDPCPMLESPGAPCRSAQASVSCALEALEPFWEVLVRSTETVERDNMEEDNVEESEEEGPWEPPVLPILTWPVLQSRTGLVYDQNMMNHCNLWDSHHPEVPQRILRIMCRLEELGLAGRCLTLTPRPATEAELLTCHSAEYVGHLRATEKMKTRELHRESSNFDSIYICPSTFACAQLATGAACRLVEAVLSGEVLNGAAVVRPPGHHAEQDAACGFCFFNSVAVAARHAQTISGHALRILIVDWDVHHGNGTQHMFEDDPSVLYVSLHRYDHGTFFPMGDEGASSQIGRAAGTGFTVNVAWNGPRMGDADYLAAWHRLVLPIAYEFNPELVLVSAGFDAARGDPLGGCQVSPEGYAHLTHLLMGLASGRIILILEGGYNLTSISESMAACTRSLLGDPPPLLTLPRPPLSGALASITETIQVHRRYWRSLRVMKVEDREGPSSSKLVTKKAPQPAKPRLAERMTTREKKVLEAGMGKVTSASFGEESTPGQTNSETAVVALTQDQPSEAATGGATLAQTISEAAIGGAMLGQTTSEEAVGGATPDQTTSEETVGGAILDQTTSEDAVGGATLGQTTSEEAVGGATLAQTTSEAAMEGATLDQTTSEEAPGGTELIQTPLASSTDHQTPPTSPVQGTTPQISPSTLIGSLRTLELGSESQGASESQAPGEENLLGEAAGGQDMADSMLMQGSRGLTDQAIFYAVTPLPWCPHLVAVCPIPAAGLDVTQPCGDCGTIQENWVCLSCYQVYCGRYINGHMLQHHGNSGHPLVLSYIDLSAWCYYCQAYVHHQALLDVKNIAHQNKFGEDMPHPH
Method in brief: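 MV4-11 cells were exposed to a range of concentrations for 6 h. Protein extracts were run on SDS-PAGE and immunoblotted for acetylated α-tubulin, acetylated histone H3 and acetylated histone H4, with HSC70 as the loading reference. A representative blot of three independent experiments is shown.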

Question: With `O=C(NO)c1ccc(CNC(=O)c2c(F)c(F)c(F)c(F)c2F)cc1` as the compound, how does the pIC50 [1] read?
Answer: 5.31

Question: What about the Stabilty [2] of the same compound?
Answer: 100%

Question: And the Activity [3]?
Answer: 4.27%

Question: What about the Activity [4] of the same compound?
Answer: 5.13%

Question: What about the pIC50 [5] of the same compound?
Answer: < 6.00

Question: And the AUC(0-t) at 24 h [6]?
Answer: 190 ng·h/mL

Question: And the inhibition [7]?
Answer: Active
